The results in this text go back to ChEMBL document CHEMBL3272298, “Use of adenine nucleotide derivatives to assess the potential of exo-active-site-directed reagents as species- or isozyme-specific enzyme inactivators. 2. Isozyme-specific inactivation of a mammalian enzyme and its significance in the possible design of fetal isozyme targeted antineoplastic agents” (J Med Chem, 1978).

SMILES strings stand for the structures. Calls of active or inactive are those of the source. The calls are words filed in the database; no cut-off is given here.

The target in data set [1] is Pyruvate kinase PKM (Rattus norvegicus) (UniProt P11980). The data set can be described thus: Inactivation of Sprague-Dawley rat pyruvate kinase M using PEP as substrate at 5 mM at pH 7 after 8 hrs by spectrophotometric analysis. In a few lines:
(§1)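 Electrofocused isozymes, at tenfold (M) or twofold (L, K) assay level, exposed at pH 7.0 and 22 °C to Mg salts of the analogues. Medium: triethanolamine buffer with MgCl2, KCl, NADH, fructose diphosphate and lactate dehydrogenase, no ADP or PEP. Exposure was 8 h at 5 mM, or up to 10 mM for the liver isozyme; M controls were followed to 24 h. Timed aliquots were assayed by the coupled LDH method at 340 nm with 0.373 mM ADP, against controls lacking analogue.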

The species entered for data set [2] is Rattus norvegicus. The experiment in a line: Inactivation of Sprague-Dawley rat pyruvate kinase K using PEP as substrate at 5 mM at pH 7 after 8 hrs by spectrophotometric analysis. In short, it runs like this:
as §1

Data set [3] in a line: Retardation factor of the compound using 1-butanol-acetic acid-water as solvent system by paper chromatography. The note with it: buffer. The class given is physicochemical.
Data set [4] has as its target Pyruvate kinase PKLR (Rattus norvegicus) (UniProt P12928). The experiment in a line: Inactivation of Sprague-Dawley rat pyruvate kinase L using PEP as substrate at 5 mM at pH 7 after 8 hrs by spectrophotometric analysis. In short, it runs like this:
as §1

Data set [5] addresses Pyruvate kinase PKM (Rattus norvegicus) (UniProt P11980). The data set can be described thus: Activity at Sprague-Dawley rat pyruvate kinase M assessed as initial enzyme reaction velocity at 0.21 mM by spectrophotometric analysis relative to ADP. In a few lines:
(§2)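 Isozymes K, L and M from male Sprague-Dawley rat kidney, liver and muscle, partially purified by electrofocusing and dialyzed. Assay in 0.05 M triethanolamine-HCl pH 7.0 with 5 mM MgCl2, 67 mM KCl, 0.56 mM phosphoenolpyruvate, 0.4 mM NADH, 10 μM fructose 1,6-diphosphate, 0.21 mM nucleotide and lactate dehydrogenase. After 5 min preincubation, the nucleotide starts the reaction. Initial rate at 340 nm, 22 °C, expressed relative to ADP (100).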

For data set [6], the target named is Pyruvate kinase PKLR (Rattus norvegicus) (UniProt P12928). The experiment in a line: Activity at Sprague-Dawley rat pyruvate kinase L assessed as initial enzyme reaction velocity at 0.21 mM by spectrophotometric analysis relative to ADP. In a few lines:
as §2

The species entered for data set [7] is Rattus norvegicus. The data set can be described thus: Activity at Sprague-Dawley rat pyruvate kinase K assessed as initial enzyme reaction velocity at 0.21 mM by spectrophotometric analysis relative to ADP. In a few lines: as §2
Data set [8] addresses Pyruvate kinase PKLR (Rattus norvegicus) (UniProt P12928). The experiment in a line: Half life for inactivation of Sprague-Dawley rat pyruvate kinase L using PEP as substrate by spectrophotometric analysis. In a few lines: (§3)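 Liver isozyme incubated at 22 °C with Mg salt of the analogue at 3.0–10.0 mM in triethanolamine buffer with MgCl2, KCl, NADH, fructose diphosphate and lactate dehydrogenase, without ADP or PEP. Aliquots taken over time and assayed at 340 nm with 0.373 mM ADP. Pseudo-first-order inactivation half-times were derived, with t1/2 extrapolated to infinite inhibitor level, and apparent K from the rate-saturation analysis.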

The target of data set [9] is T1, Pyruvate kinase PKLR (Rattus norvegicus, UniProt P12928). The experiment in a line: Drug metabolism assessed as Sprague-Dawley rat pyruvate kinase L-mediated drug conversion. The class given is ADME. In short, it runs like this:
(§4)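 Each isozyme preparation (K, L, M) incubated with the analogue under inactivation conditions: pH 7.0, 22 °C, triethanolamine buffer with MgCl2 and KCl. Conversion of the analogue to other compounds checked by paper electrophoresis at pH 3.5.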

The nature of data set [10]: Drug metabolism assessed as Sprague-Dawley rat pyruvate kinase K-mediated drug conversion. The class given is ADME. In a few lines:
as §4

The species named for data set [11] is Rattus norvegicus. The experiment in a line: Inactivation of Sprague-Dawley rat pyruvate kinase K using PEP as substrate at 7 mM pretreated with pyruvate kinase L by spectrophotometric analysis.
The target in data set [12] is Pyruvate kinase PKM (Rattus norvegicus) (UniProt P11980). The experiment in a line: Inactivation of Sprague-Dawley rat pyruvate kinase M using PEP as substrate at 7 mM pretreated at 22 degC for 2 hrs with pyruvate kinase L measured for 3.5 hrs by spectrophotometric analysis. In a few lines:
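Liver isozyme treated with the analogue (7 mM) for 2 h at 22 °C under the usual inactivation conditions, then an approximately equal activity of muscle isozyme added. Muscle activity followed for a further 3.5 h by the LDH-coupled 340 nm assay.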

The target of data set [13] is Pyruvate kinase PKLR (Rattus norvegicus) (UniProt P12928). The data set can be described thus: Inactivation of Sprague-Dawley rat pyruvate kinase L using PEP as substrate at 5 mM at pH 7 after 8 hrs by spectrophotometric analysis in presence of 5 mM ADP. In a few lines:
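Liver isozyme exposed to 5 mM Mg-analogue together with 5 mM ADP for 8 h at 22 °C, pH 7.0, in triethanolamine/MgCl2/KCl medium. Remaining activity was measured in timed aliquots by the LDH-coupled 340 nm assay with 0.373 mM ADP.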

For data set [14] the target is unchanged. The experiment in a line: Inactivation of Sprague-Dawley rat pyruvate kinase L using PEP as substrate at 7 mM pretreated with pyruvate kinase K by spectrophotometric analysis.
The target in data set [15] is T1, Pyruvate kinase PKLR. The experiment in a line: Binding affinity to Sprague-Dawley rat pyruvate kinase L assessed as apprent enzyme-inhibitor dissociation constant using PEP as substrate by spectrophotometric analysis. Conditions: read-out: Kd(app). In short, it runs like this:
as §3

A further data set concerns the target Pyruvate kinase PKM (Rattus norvegicus, UniProt P11980). The data set can be described thus: Drug metabolism assessed as Sprague-Dawley rat pyruvate kinase M-mediated drug conversion. The class given is ADME. In short, it runs like this:
as §4

In data set [16] the target is Pyruvate kinase PKLR (Rattus norvegicus) (UniProt P12928). The experiment in a line: Inactivation of Sprague-Dawley rat pyruvate kinase L using PEP as substrate at 7 mM pretreated with pyruvate kinase M measured for 4 hrs by spectrophotometric analysis. In a few lines:
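Muscle isozyme first exposed to the analogue (7 mM) under the usual inactivation conditions at 22 °C, then liver isozyme added. Liver isozyme inactivation was followed over 4 h by the LDH-coupled 340 nm assay.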

Data set [17] has the same target. The experiment in a line: Inactivation of Sprague-Dawley rat pyruvate kinase L using PEP as substrate at 10 mM at pH 7 after 8 hrs by spectrophotometric analysis. In a few lines: as §1

Chain of Pyruvate kinase PKLR (Rattus norvegicus) (P12928 whole entry): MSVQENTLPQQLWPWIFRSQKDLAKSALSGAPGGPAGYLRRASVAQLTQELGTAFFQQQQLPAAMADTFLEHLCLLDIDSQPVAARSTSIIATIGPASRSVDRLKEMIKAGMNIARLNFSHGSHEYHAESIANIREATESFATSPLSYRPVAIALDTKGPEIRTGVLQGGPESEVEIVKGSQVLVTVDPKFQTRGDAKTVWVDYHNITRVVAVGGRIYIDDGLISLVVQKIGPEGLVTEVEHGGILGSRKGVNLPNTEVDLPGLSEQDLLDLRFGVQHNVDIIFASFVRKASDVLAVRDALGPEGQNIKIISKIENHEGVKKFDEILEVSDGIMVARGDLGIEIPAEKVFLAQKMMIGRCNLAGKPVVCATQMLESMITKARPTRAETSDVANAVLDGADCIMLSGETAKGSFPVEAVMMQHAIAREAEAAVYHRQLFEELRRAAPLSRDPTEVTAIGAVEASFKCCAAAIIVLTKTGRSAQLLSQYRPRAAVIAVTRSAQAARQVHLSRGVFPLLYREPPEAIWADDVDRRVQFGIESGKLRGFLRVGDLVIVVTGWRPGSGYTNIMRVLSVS
Chain of Pyruvate kinase PKM (Rattus norvegicus) (P11980 whole entry): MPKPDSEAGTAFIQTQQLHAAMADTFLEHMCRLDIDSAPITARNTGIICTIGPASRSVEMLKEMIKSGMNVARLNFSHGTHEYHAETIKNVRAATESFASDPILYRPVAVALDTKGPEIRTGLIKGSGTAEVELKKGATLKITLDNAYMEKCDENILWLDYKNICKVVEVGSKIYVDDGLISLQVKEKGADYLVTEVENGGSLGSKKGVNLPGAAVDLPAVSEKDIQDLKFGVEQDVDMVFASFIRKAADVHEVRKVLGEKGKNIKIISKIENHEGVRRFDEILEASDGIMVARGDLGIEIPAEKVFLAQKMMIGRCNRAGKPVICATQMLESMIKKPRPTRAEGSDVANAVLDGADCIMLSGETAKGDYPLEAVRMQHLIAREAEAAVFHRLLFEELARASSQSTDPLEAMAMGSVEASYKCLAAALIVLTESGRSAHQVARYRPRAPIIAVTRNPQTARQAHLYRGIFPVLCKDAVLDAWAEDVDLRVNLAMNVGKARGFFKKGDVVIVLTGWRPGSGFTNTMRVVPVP
T1 sequence (P12928 whole entry): as the sequence (P12928 whole entry) above
Chain of Pyruvate kinase PKM (P11980 whole entry): as the sequence (P11980 whole entry) above

With `O=C(CI)NCCCCCCNc1ncnc2c1ncn2[C@@H]1O[C@H](COP(=O)(O)OP(=O)(O)O)[C@@H](O)[C@H]1O`, the inhibition entry (in [1]; in the data set filed under Rattus norvegicus [2]; in [4]) was “inactive” throughout. Also, in [3], the Rf is reported as 0.65. In addition, the Activity in data set [5] was 19%; in data set [6], 9%.
Regarding `O=C(CI)NCCNc1ncnc2c1ncn2[C@@H]1O[C@H](COP(=O)(O)OP(=O)(O)O)[C@@H](O)[C@H]1O`, the inhibition entry (in [1]; in the data set listed under Rattus norvegicus [2]; in data set [4]) was “inactive” in each case. Moreover, in data set [3], the Rf was found to be 0.53.
As to `O=C(CI)NCCCCCNc1ncnc2c1ncn2[C@@H]1O[C@H](COP(=O)(O)OP(=O)(O)O)[C@@H](O)[C@H]1O`, the inhibition result (in data set [1]; in the data set filed under Rattus norvegicus [2]; in [4]) was “inactive” in each case. In addition, in data set [3], the Rf was found to be 0.6. Moreover, the Activity came to 7% in [5] and 8% in data set [6].
Turning to `O=C(CI)NCCCCCCCCNc1ncnc2c1ncn2[C@@H]1O[C@H](COP(=O)(O)OP(=O)(O)O)[C@@H](O)[C@H]1O`, the results for the Activity (in the data set filed under Rattus norvegicus [7]; in data set [5]; in data set [6]) were 21%, 54% and 13%, respectively. The same compound showed a T1/2 in data set [8] of 23 min. Moreover, the Drug metabolism entry (on Pyruvate kinase PKLR [9]; in [10]; at Pyruvate kinase PKM) was “metabolite_notdetected” in each case. For the same compound, the inhibition result (in the data set filed under Rattus norvegicus [11]; in data set [12]; in the data set filed under Rattus norvegicus [2]; in data set [13]) was “inactive” each time. For the same compound, in data set [3], the Rf was 0.71. For the same compound, the inhibition in data set [4] amounted to 80%. Moreover, the inhibition entry in [14] and in [16] was “Active” each time. Besides, the Kd on Pyruvate kinase PKLR [15] came out at 36 mM.
As for `CC(=O)NCCCCCCCCNc1ncnc2c1ncn2[C@@H]1O[C@H](COP(=O)(O)OP(=O)(O)O)[C@@H](O)[C@H]1O`, the inhibition entry in data set [4] was “inactive”. For the same compound, the Activity in data set [6] was 9%.
With `O=C(CI)NCCCNc1ncnc2c1ncn2[C@@H]1O[C@H](COP(=O)(O)OP(=O)(O)O)[C@@H](O)[C@H]1O`, the inhibition entry (in [1]; in the data set filed under Rattus norvegicus [2]; in [4]) was “inactive” in each case. The compound also showed a Rf in [3] of 0.55.
On to `O=C(CI)NCCCCCCCNc1ncnc2c1ncn2[C@@H]1O[C@H](COP(=O)(O)OP(=O)(O)O)[C@@H](O)[C@H]1O`, for which the inhibition result (in [1]; in the data set listed under Rattus norvegicus [2]; in data set [4]) was “inactive” throughout. The compound also yielded a Rf in data set [3] of 0.68. For the same compound, the figures for the Activity in data set [5] and in [6] were 25% and 12%, respectively.
As for `O=C(CI)NCCCCCCCCNc1ncnc2c1ncn2[C@@H]1O[C@H](COP(=O)(O)OP(=O)(O)OP(=O)(O)O)[C@@H](O)[C@H]1O`, the inhibition entry in [4] is “inactive”.
On to `O=C(CI)NCCCCNc1ncnc2c1ncn2[C@@H]1O[C@H](COP(=O)(O)OP(=O)(O)O)[C@@H](O)[C@H]1O`, for which the inhibition entry (in data set [1]; in the data set listed under Rattus norvegicus [2]; in data set [4]) was “inactive” in each case. Further, the Rf in data set [3] worked out at 0.58.
`O=C(CI)NCCCCCCCCNc1ncnc2c1ncn2[C@@H]1O[C@H](COP(=O)(O)O)[C@@H](O)[C@H]1O`: the inhibition entry in data set [17] is “inactive”.
